Results as given in ChEMBL document CHEMBL4196194, “De Novo Design of α-Helical Lipopeptides Targeting Viral Fusion Proteins: A Promising Strategy for Relatively Broad-Spectrum Antiviral Drug Discovery” (J Med Chem, 2018).
≈ marks a conversion by molar mass, not a printed value. Calls of active or inactive are those of the source. The rule behind the calls is not given here. Where a SMILES comes first, the peptide text is derived from it. [ ]: non-standard residue; d: D form. The star is where a group is joined. Palmitoyl = CCCCCCCCCCCCCCCC(=O)*; βAla = NCCC(=O)O

Experiments:
[1] = target: Hemagglutinin (Influenza A virus (A/Puerto Rico/8/1934(H1N1))) (UniProt P03452); assay: Inhibition of Influenza A virus (A/Puerto Rico/8/1934(H1N1)) Hemagglutinin 2-mediated hemolysis of chicken erythrocytes at acidic pH conditions
Chain of Hemagglutinin (Influenza A virus (A/Puerto Rico/8/1934(H1N1))) (P03452 whole entry): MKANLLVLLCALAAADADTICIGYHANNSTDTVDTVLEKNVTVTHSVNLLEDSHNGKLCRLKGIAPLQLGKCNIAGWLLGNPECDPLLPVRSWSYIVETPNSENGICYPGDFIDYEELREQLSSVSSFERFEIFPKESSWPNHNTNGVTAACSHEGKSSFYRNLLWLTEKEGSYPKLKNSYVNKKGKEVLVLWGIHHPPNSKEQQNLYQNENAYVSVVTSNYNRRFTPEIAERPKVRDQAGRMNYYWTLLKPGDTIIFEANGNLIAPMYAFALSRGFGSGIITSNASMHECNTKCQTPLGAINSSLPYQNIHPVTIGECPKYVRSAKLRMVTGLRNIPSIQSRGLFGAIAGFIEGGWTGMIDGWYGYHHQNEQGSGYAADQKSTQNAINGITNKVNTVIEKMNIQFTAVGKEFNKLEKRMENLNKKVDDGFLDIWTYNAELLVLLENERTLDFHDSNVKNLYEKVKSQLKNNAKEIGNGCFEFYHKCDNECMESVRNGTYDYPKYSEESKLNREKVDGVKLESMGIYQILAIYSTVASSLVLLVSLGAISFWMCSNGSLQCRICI

[2] = Half life in Sprague-Dawley rat at 5 mg/kg, iv administered as single dose by LC-MS/MS analysis; assay type: ADME, organism-based; conditions: in vivo
[3] = AUC (0 to t) in Sprague-Dawley rat at 5 mg/kg, iv administered as single dose by LC-MS/MS analysis; assay type: ADME, organism-based; conditions: in vivo
Influenza A virus [4] = conditions: Hong Kong/8/1968(H3N2), 0.1 to 1000 uM
[5] = Cytotoxicity in MDCK cells assessed as reduction in cell viability incubated for 72 hrs by cell-titer-Glo cell viability assay; assay type: cell-based, Canis lupus familiaris; conditions: dog
[6] = target: Hemagglutinin (Influenza A virus (A/Puerto Rico/8/1934(H1N1))) (UniProt P03452); assay: Inhibition of Influenza A virus (A/Puerto Rico/8/1934(H1N1)) Hemagglutinin 1-induced aggregation of chicken erythrocytes at 0.05 to 100 uM
Influenza A virus [7] = assay: Binding affinity to influenza A virus hemagglutinin 2 synthetic peptide N66 at pH 5 by sedimentation velocity analysis
Procedure, shortened: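 Complexes at 150 μM final: with HR1P 30 min at 25 °C in 10 mM phosphate pH 7.4; with N66 30 min at 30 °C in sodium acetate/phosphate/NaCl pH 5.0. Sedimentation velocity at 280 nm, 3000 then 60000 rpm, 25 °C; c(s) distribution and molecular weight derived.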

Influenza A virus [8] = assay: Inhibition of influenza A virus infected in MDCK cells assessed as inhibition of viral load treated with compound at 0 to 10 hrs post-infection by RT-qPCR method based time of addition assay; assay type: functional
Procedure, shortened: (§1)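 MDCK cells (2.0 × 10^5/well) washed with PBS, virus adsorbed (MOI 0.05) 60 min at 4 °C, washed, then compound present only during 0–10, 0–2, 2–5, 5–8 or 8–10 h postinfection; cultured in fresh medium to 10 h, total RNA extracted, viral load by absolute one-step RT-qPCR; triplicate, versus PBS control.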

[9] = tested on: Middle East respiratory syndrome-related coronavirus; assay: Binding affinity to MERS-CoV spike protein synthetic peptide HR1P assessed as changes in alpha-helical structures at 10 uM at pH 7.4 by CD spectroscopy
Procedure, shortened: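 Peptides at 10 μM final. HR1P incubated with test peptide 30 min at 25 °C in 10 mM phosphate, pH 7.4; N66 30 min at 30 °C in 10 mM sodium acetate/10 mM sodium phosphate/150 mM NaCl, pH 5.0; measured at 25 °C. Mean residue ellipticity; helicity from −33000 deg cm2 dmol−1 = 100%.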

Influenza A virus [10] = assay: Inhibition of influenza A virus infected in MDCK cells assessed as inhibition of viral load treated with compound at 2 to 5 hrs post-infection by RT-qPCR method based time of addition assay; assay type: functional, organism-based; procedure, shortened: as §1
[11] = Solubility in pure water at 2 mg by HPLC-UV method; assay type: physicochemical
Influenza B virus = assay: Antiviral activity against Influenza B virus (B/Lee/40); assay type: functional, organism-based; conditions: B/Lee/1940
[12] = Cytotoxicity in human TZM-bl cells; assay type: cell-based
Rattus norvegicus [13] = assay: Volume of distribution at steady state in Sprague-Dawley rat at 5 mg/kg, iv administered as single dose by LC-MS/MS analysis; assay type: ADME, organism-based; conditions: in vivo
Rattus norvegicus [14] = assay: MRT (0 to t) in Sprague-Dawley rat at 5 mg/kg, iv administered as single dose by LC-MS/MS analysis; assay type: ADME, organism-based; conditions: in vivo
[15] = Selectivity index, ratio of CC50 for cytotoxicity in MDCK cells to EC50 for antiviral activity against Influenza A virus (A/Hong Kong/8/1968([…])) infected in HEK293T cells; assay type: toxicity, cell-based; conditions: dog
[16] = tested on: Middle East respiratory syndrome-related coronavirus; assay: Binding affinity to MERS-CoV spike protein synthetic peptide HR1P assessed as melting temperature at 10 uM at pH 7.4 by CD spectroscopy
Procedure, shortened: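 Thermal unfolding by CD at 222 nm, 10–90 °C at 2 °C/min. Samples held 10 μM peptide: for HR1P in 10 mM phosphate pH 7.4; for N66 in 10 mM sodium acetate with 10 mM sodium phosphate and 150 mM NaCl, pH 5.0.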

[17] = tested on: Middle East respiratory syndrome-related coronavirus; assay: Antiviral activity against MERS-CoV pseudovirus infected in human HuH7 cells treated with 30 mins pre-treated pseudovirus/compopund mixture and measured after 48 hrs by luciferase reporter assay; assay type: functional, organism-based
Procedure, shortened: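 Serially diluted peptide premixed with MERS-CoV pseudovirus 30 min at 37 °C, then added to Huh-7 cells; medium replaced at 12 h postinfection and cells cultured a further 48 h at 37 °C before luciferase read-out.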

[18] = Cmax in Sprague-Dawley rat at 5 mg/kg, iv administered as single dose by LC-MS/MS analysis; assay type: ADME, organism-based; parameters: dose 5 mg/kg, route intravenous; conditions: in vivo
Rattus norvegicus [19] = assay: Clearance in Sprague-Dawley rat at 5 mg/kg, iv administered as single dose by LC-MS/MS analysis; assay type: ADME, organism-based; conditions: in vivo
Influenza A virus [20] = assay: Inhibition of influenza A virus infected in MDCK cells assessed as inhibition of viral load treated with compound at 0 to 2 hrs post-infection by RT-qPCR method based time of addition assay; assay type: functional; procedure, shortened: as §1
Influenza A virus [21] = assay: Inhibition of influenza A virus infected in MDCK cells assessed as inhibition of viral load treated with compound at 8 to 10 hrs post-infection by RT-qPCR method based time of addition assay; assay type: functional, organism-based; procedure, shortened: as §1
Influenza A virus [22] = assay: Antiviral activity against Influenza A virus (A/Puerto Rico/8/1934(H1N1)) infected in HEK293T cells assessed as inhibition of viral replicon activity incubated for 30 hrs by dual-Glo luciferase assay; assay type: functional, organism-based; conditions: HEK-293T
Procedure, shortened: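 HEK293T cells (2.5 × 10^4/well) transfected with plasmids for NP, PB1, PB2, PA plus p0LN-S-Luc firefly and pRL-SV40 Renilla reporters; serially diluted compound added 6 h post-transfection, luciferase read after 30 h by Dual-Glo. Activity = firefly/Renilla ratio; % inhibition normalized to positive and negative controls, curve-fitted; three independent measurements.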

Influenza A virus [23] = assay: Inhibition of influenza A virus infected in MDCK cells assessed as inhibition of viral load treated with compound at 5 to 8 hrs post-infection by RT-qPCR method based time of addition assay; assay type: functional, organism-based; procedure, shortened: as §1
Influenza A virus [24] = conditions: A/Puerto Rico/8/1934(H1N1), 0.1 to 1000 uM
[25] = Cytotoxicity in human HuH7 cells assessed as reduction in cell viability incubated for 48 hrs by CCK8 assay; assay type: cell-based, Huh-7
Procedure, shortened: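 Huh-7 cells (1 × 10^5 cells/mL suspension seeded) grown 12 h at 37 °C, 5% CO2, then serially diluted peptide added for 48 h; untreated blank and Triton X-100 controls. CCK-8 added for 2 h, absorbance at 450 nm.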

[26] = tested on: Middle East respiratory syndrome-related coronavirus; assay: Binding affinity to MERS-CoV spike protein synthetic peptide HR1P at 75 uM incubated for 30 mins by Coomassie blue R250 staining based native polyacrylamide gel electrophoresis method
Procedure, shortened: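 Equimolar mix with HR1P (150 μM each) in 10 mM phosphate pH 7.4, 30 min at 25 °C; diluted 1:1 in β-alanine–formic acid sample buffer, run on 15% β-alanine–formic acid gel at pH 3.4 (90 V then 150 V, 2.5 h); Coomassie R250 stain.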

CCCCCCCCCCCCCCCC(=O)NCCCC[C@H](NC(=O)CCNC(=O)[C@H](CCCCN)NC(=O)[C@H](CCCCN)NC(=O)[C@H](CCC(N)=O)NC(=O)[C@@H](NC(=O)[C@H](CCC(=O)O)NC(=O)[C@H](CCC(=O)O)NC(=O)[C@@H](NC(=O)[C@H](CCCCN)NC(=O)[C@H](CCCCN)NC(=O)[C@H](CCC(N)=O)NC(=O)[C@@H](NC(=O)[C@H](CCC(=O)O)NC(=O)[C@H](CCC(=O)O)NC(=O)[C@@H](NC(=O)[C@H](CCCCN)NC(=O)[C@H](CCCCN)NC(=O)[C@H](CCC(N)=O)NC(=O)[C@@H](NC(=O)[C@H](CCC(=O)O)NC(=O)[C@H](CCC(=O)O)NC(=O)[C@@H](NC(=O)[C@H](CCCCN)NC(=O)[C@H](CCCCN)NC(=O)[C@H](CCC(N)=O)NC(=O)[C@@H](NC(=O)[C@H](CCC(=O)O)NC(=O)[C@H](CCC(=O)O)NC(=O)[C@@H](NC(=O)[C@H](CCCCN)NC(=O)[C@H](CCCCN)NC(=O)[C@H](CCC(N)=O)NC(=O)[C@@H](NC(=O)[C@H](CCC(=O)O)NC(=O)[C@H](CCC(=O)O)NC(=O)[C@@H](NC(C)=O)[C@@H](C)CC)[C@@H](C)CC)[C@@H](C)CC)[C@@H](C)CC)[C@@H](C)CC)[C@@H](C)CC)[C@@H](C)CC)[C@@H](C)CC)[C@@H](C)CC)[C@@H](C)CC)C(N)=O (Ac-IEEIQKKIEEIQKKIEEIQKKIEEIQKKIEEIQKK[βAla]K(Palmitoyl)-NH2)
inhibition [1]: Active
half-life [2]: 6.6 h
AUC(0-t) [3]: 235 µg·h/mL
inhibition (Influenza A virus [4]): inactive
CC50 at 72 h [5]: > 100000 nM
inhibition [6]: inactive
Activity (Influenza A virus [7]): Active
inhibition (INH) (Influenza A virus [8]): 60%
Activity [9]: Active
inhibition (Influenza A virus [10]): inactive
solubility [11]: 8870 µg/mL (≈ 1830 µM)
EC50 (Influenza B virus): 1870 nM
CC50 [12]: > 100000 nM
Vdss (Rattus norvegicus [13]): 0.1978 L/kg
MRT(t) (Rattus norvegicus [14]): 4.1 h
selectivity ratio [15]: > 143
Tm [16]: > 90 °C
Activity [17]: Active
Cmax [18]: 97.6 µg/mL
CL (Rattus norvegicus [19]): 0.345 mL/min/kg
inhibition (INH) (Influenza A virus [20]): 60%
inhibition (Influenza A virus [21]): inactive
EC50 (Influenza A virus [22]): 1730 nM
inhibition (Influenza A virus [23]): inactive
inhibition (Influenza A virus [24]): inactive
CC50 at 48 h [25]: > 100000 nM
Activity [26]: Active
